From ChEMBL document CHEMBL4017446, “Discovery of (2-aminophenyl)methanol as a new molecular chaperone that rescues the localization of P123S mutant pendrin stably expressed in HEK293 cells” (Bioorg Med Chem, 2017)
Activity calls are given as the source filed them. The calls are words filed in the database; no cut-off is given here.

Columns and labels:
[1] = test system: HEK293; assay: Cytotoxicity against HEK293 cells harboring pendrin P123S mutant after 72 hrs by MTT assay; assay type: cell-based; details: Homo sapiens, HEK293, 72 h
Summary of the method: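 Stable P123S pendrin HEK293 cells were seeded at 5 × 10^4 cells/well and preincubated 12 h at 37 °C. Cells were then exposed to compound at various concentrations in RPMI-1640 for 72 h. Viability was measured by MTT, and IC50 was taken from semilogarithmic dose-response plots. Triplicate experiments.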

[2] = test system: T1, Pendrin (Homo sapiens), O43511 [P123S]; assay: Chaperone activity at recombinant human C-terminal FLAG-tagged pendrin P123S mutant expressed in HEK293 cells assessed as increase in localization of protein mutant in plasma membrane at 1 to 30 mM after 12 hrs by DAPI staining based immunofluorescence microscopic analysis; assay type: cell-based
T1 sequence (whole entry): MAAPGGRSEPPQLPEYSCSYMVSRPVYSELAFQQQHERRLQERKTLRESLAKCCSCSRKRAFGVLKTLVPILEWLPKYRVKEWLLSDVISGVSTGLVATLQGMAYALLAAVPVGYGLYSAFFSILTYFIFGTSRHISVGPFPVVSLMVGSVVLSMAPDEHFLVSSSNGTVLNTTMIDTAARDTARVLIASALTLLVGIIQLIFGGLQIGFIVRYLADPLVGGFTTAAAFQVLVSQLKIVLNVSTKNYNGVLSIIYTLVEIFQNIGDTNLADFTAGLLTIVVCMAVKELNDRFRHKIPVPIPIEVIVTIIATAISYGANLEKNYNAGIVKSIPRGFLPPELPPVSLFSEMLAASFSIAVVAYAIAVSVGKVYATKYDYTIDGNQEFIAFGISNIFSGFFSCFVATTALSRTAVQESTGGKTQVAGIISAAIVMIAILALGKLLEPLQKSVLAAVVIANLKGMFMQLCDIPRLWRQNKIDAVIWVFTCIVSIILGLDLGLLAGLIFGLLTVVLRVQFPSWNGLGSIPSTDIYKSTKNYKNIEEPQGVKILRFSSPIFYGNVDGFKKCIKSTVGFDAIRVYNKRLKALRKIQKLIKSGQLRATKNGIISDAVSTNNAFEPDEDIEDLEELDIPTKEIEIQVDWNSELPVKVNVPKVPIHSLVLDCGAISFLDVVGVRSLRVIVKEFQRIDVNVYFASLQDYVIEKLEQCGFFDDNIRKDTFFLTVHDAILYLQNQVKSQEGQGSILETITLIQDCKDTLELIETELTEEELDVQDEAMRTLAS
Summary of the method: (§1)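 Stable P123S pendrin HEK293 cells were screened in 96-well plates after 12 h exposure to compound or 0.1% DMSO. WT cells with vehicle served as positive control. Cells were anti-FLAG/DAPI immunostained, and about 100 cells per field across 100 fields were imaged by automated high-content analysis. The read-out was cytoplasmic fluorescence intensity in a 5-pixel band 2–7 pixels inside the cell outline.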

[3] = test system: HEK293; assay: Cytotoxicity against HEK293 cells harboring pendrin P123S mutant assessed as decrease in cell viability at 15 mM after 72 hrs by MTT assay; assay type: cell-based; details: human, hek293, 72 h, 15000 µM
[4] = test system: HEK293; assay: Induction of HEK293 cell aggregation measured after 12 hrs by DAPI staining based immunofluorescence microscopic method; details: human, hek293, 12 h
Summary of the method: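 Stable P123S pendrin HEK293 cells were incubated with compound for 12 h in 35 mm dishes, then immunostained with anti-FLAG and DAPI. Cell aggregation was observed under a fluorescence microscope.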

[5] = test system: T1, Pendrin (Homo sapiens), O43511 [P123S]; assay: Chaperone activity at recombinant human C-terminal FLAG-tagged pendrin P123S mutant expressed in HEK293 cells assessed as increase in fluorescence intensity ratio of plasma membrane to cytoplasm measured after 12 hrs by DAPI staining based immunofluorescence microscopic method; assay type: cell-based
Summary of the method: (§2)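 Stable HEK293 line expressing FLAG-tagged P123S pendrin, grown in 10% FBS-RPMI-1640, treated 12 h with compound or vehicle (0.1% DMSO) in 35 mm dishes. Cells were fixed in 4% paraformaldehyde, stained with anti-FLAG primary antibody, Alexa Fluor 546 secondary and DAPI, and imaged by confocal microscopy. Mean intensities of 20 regions ([…]) in plasma membrane and cytoplasm gave the M/C ratio; 6–9 cells averaged.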

[6] = test system: T1, Pendrin (Homo sapiens), O43511 [P123S]; assay: Chaperone activity at recombinant human C-terminal FLAG-tagged pendrin P123S mutant expressed in HEK293 cells assessed as fluorescence intensity ratio of plasma membrane to cytoplasm at 10 mM measured after 12 hrs by DAPI staining based immunofluorescence microscopic method; assay type: cell-based; summary of the method: as §2
[7] = test system: T1, Pendrin (Homo sapiens), O43511 [P123S]; assay: Chaperone activity at recombinant human C-terminal FLAG-tagged pendrin P123S mutant expressed in HEK293 cells assessed as intracellular localization of mutant protein in plasma membrane at 10 mM incubated for 12 hrs followed by compound washout measured after 6 hrs by DAPI staining based immunofluorescence microscopic analysis; assay type: cell-based
Summary of the method: (§3)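 Stable P123S pendrin HEK293 cells (5 × 10^4/well) were exposed to compound or 0.1% DMSO for 12 h, washed with PBS, then kept in fresh medium for 0, 6 or 12 h. They were then anti-FLAG/DAPI immunostained and imaged by confocal microscopy to follow pendrin distribution at the plasma membrane. Triplicate experiments.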

[8] = test system: T1, Pendrin (Homo sapiens), O43511 [P123S]; assay: Chaperone activity at recombinant human C-terminal FLAG-tagged pendrin P123S mutant expressed in HEK293 cells assessed as increase in localization of protein mutant in plasma membrane at 0.03 to 1 mM after 12 hrs by DAPI staining based immunofluorescence microscopic analysis; assay type: cell-based; summary of the method: as §1
[9] = test system: T1, Pendrin (Homo sapiens), O43511 [P123S]; assay: Chaperone activity at recombinant human C-terminal FLAG-tagged pendrin P123S mutant expressed in HEK293 cells assessed as fluorescence intensity ratio of plasma membrane to cytoplasm at 0.1 mM measured after 12 hrs by DAPI staining based immunofluorescence microscopic method; assay type: cell-based; summary of the method: as §2
[10] = test system: T1, Pendrin (Homo sapiens), O43511 [P123S]; assay: Chaperone activity at recombinant human C-terminal FLAG-tagged pendrin P123S mutant expressed in HEK293 cells assessed as intracellular localization of mutant protein in plasma membrane at 0.1 mM incubated for 12 hrs followed by compound washout measured after 6 hrs by DAPI staining based immunofluorescence microscopic analysis; assay type: cell-based; summary of the method: as §3
[11] = test system: T1, Pendrin (Homo sapiens), O43511 [P123S]; assay: Chaperone activity at recombinant human C-terminal FLAG-tagged pendrin P123S mutant expressed in HEK293 cells assessed as intracellular localization of mutant protein in plasma membrane at 0.1 mM incubated for 12 hrs followed by compound washout measured after 12 hrs by DAPI staining based immunofluorescence microscopic analysis; assay type: cell-based; summary of the method: as §3
[12] = test system: T1, Pendrin (Homo sapiens), O43511 [P123S]; assay: Chaperone activity at recombinant human C-terminal FLAG-tagged pendrin P123S mutant expressed in HEK293 cells assessed as translocation of mutant protein from cytoplasm to plasma membrane at 0.1 mM measured after 12 hrs by DAPI staining based immunofluorescence microscopic analysis; assay type: cell-based
Summary of the method: (§4)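 HEK293 cells stably expressing FLAG-tagged P123S pendrin were incubated 12 h with compound or 0.1% DMSO in dishes. WT-pendrin cells given vehicle served as reference. Cells were fixed in paraformaldehyde, blocked in 1% BSA, stained with anti-FLAG/Alexa Fluor 546 secondary plus DAPI, and membrane versus cytoplasmic localization was judged by confocal imaging.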

[13] = test system: T1, Pendrin (Homo sapiens), O43511 [P123S]; assay: Potency index, ratio of compound effect to salicylate effect for chaperone activity at recombinant human C-terminal FLAG-tagged pendrin P123S mutant expressed in HEK293 cells assessed as translocation of mutant protein from cytoplasm to plasma membrane; assay type: cell-based
[14] = test system: T1, Pendrin (Homo sapiens), O43511 [P123S]; assay: Chaperone activity at recombinant human C-terminal FLAG-tagged pendrin P123S mutant expressed in HEK293 cells assessed as fluorescence intensity ratio of plasma membrane to cytoplasm at 0.3 mM measured after 12 hrs by DAPI staining based immunofluorescence microscopic method; assay type: cell-based; summary of the method: as §2
[15] = test system: T1, Pendrin (Homo sapiens), O43511 [P123S]; assay: Chaperone activity at recombinant human C-terminal FLAG-tagged pendrin P123S mutant expressed in HEK293 cells assessed as translocation of mutant protein from cytoplasm to plasma membrane at 1 to 10 mM measured after 12 hrs by DAPI staining based immunofluorescence microscopic analysis; assay type: cell-based; summary of the method: as §4
[16] = test system: T1, Pendrin (Homo sapiens), O43511 [P123S]; assay: Chaperone activity at recombinant human C-terminal FLAG-tagged pendrin P123S mutant expressed in HEK293 cells assessed as translocation of mutant protein from cytoplasm to plasma membrane at 3 mM measured after 12 hrs by DAPI staining based immunofluorescence microscopic analysis; assay type: cell-based; summary of the method: as §4
[17] = test system: T1, Pendrin (Homo sapiens), O43511 [P123S]; assay: Chaperone activity at recombinant human C-terminal FLAG-tagged pendrin P123S mutant expressed in HEK293 cells assessed as intracellular localization of mutant protein in plasma membrane at 10 mM incubated for 12 hrs followed by compound washout measured after 12 hrs by DAPI staining based immunofluorescence microscopic analysis; assay type: cell-based; summary of the method: as §3

Compound | IC50 [1] | Activity [2] | Activity [3] | other results
Nc1ccccc1C(=O)O [ANTHRANILIC ACID] | > 15 mM | inactive | 46.9% | 
O=C(O)c1ccccc1S [THIOSALICYLIC ACID] | 12.7 mM | inactive |  | 
Nc1ccc(O)c(C(=O)O)c1 [MESALAMINE] | > 15 mM | inactive | 35.5% | 
Nc1cccc(CO)c1 | > 15 mM |  | 46.7% | 
O=C(O)c1c(O)cccc1O | 10.6 mM | inactive |  | 
Nc1ccc(CO)cc1 | 12.7 mM |  |  | 
O=C(O)Cc1ccccc1O | 12.1 mM | Active |  | 
CC(=O)Oc1ccccc1C(=O)O [ASPIRIN] | 10.2 mM | inactive |  | 
OB(O)c1ccccc1O | > 15 mM | Active | 22.3% | Activity [4]: Toxic
OCCc1ccccc1O | > 15 mM | Active | 38.3% | Activity [4]: Toxic
O=C(O)c1ccccc1O [SALICYLIC ACID] | > 15 mM |  | 4.2% | Activity [5]: Dose-dependent effect; Ratio [6]: 1; Activity [7]: inactive
CC(O)CC(=O)O (stereo unspecified) | > 15 mM | Active |  | 
Nc1ccccc1CCO | > 15 mM | inactive | 35.8% | 
O=C(O)c1ccc(O)c(O)c1 [PROTOCATECHUIC ACID] | > 15 mM | inactive | 37% | 
O=C(O)CC(=O)O [MALONIC ACID] | 9.7 mM |  |  | 
Nc1ccccc1CO [ISATOIC ANHYDRIDE] |  |  |  | Activity [8]: Active; Ratio [9]: 0.9; Activity [5]: Dose-dependent effect; Activity [10]: Active; Activity [11]: Active; Activity [12]: Active; Ratio [13]: 100; Ratio [14]: 1.8
OCc1ccccc1O [SALICYL ALCOHOL] | > 15 mM | inactive | 25.3% | 
O=C(O)c1ccc([N+](=O)[O-])cc1O | 12.5 mM | Active |  | Activity [4]: Toxic
O=C(O)c1cccc(O)c1O [2,3-DIHYDROXYBENZOIC ACID] | > 15 mM | inactive | 47.4% | 
O=C(O)c1cc(O)ccc1O [GENTISIC ACID] | > 15 mM | inactive | 46.8% | 
Cc1ccc(O)c(C(=O)O)c1 | 9.8 mM |  |  | Activity [5]: Dose-dependent effect; Activity [15]: Active; Ratio [6]: 1.7; Activity [7]: Active
O=C(O)c1cc([N+](=O)[O-])ccc1O | 5.3 mM | Active |  | Activity [16]: Active; Activity [5]: Dose-dependent effect; Activity [17]: Active; Ratio [6]: 1.3; Activity [7]: Active
